Test results reported in ChEMBL document CHEMBL5260793, “Novel pyrazolo[3,4-d]pyrimidine with 4-(1H-benzimidazol-2-yl)-phenylamine as broad spectrum anticancer agents: Synthesis, cell based assay, topoisomerase inhibition, DNA intercalation and bovine serum albumin studies” (Eur J Med Chem, 2017).
The source made the active and inactive calls. The rule behind the calls is not given here.

Legend:
[1] = system: Panel ovarian (Carcinoma cell lines); test: Anticancer activity against human Panel ovarian (Carcinoma cell lines) assessed as cell growth inhibition incubated for 48 hrs by Sulphorhodamine B assay; format: functional
Method in brief: (§1)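 NCI-60 five-dose screen. Cells in RPMI 1640 with 5% FBS and 2 mM L-glutamine were plated at 5,000–40,000 cells/well and held 24 h before dosing. Compounds came from DMSO stocks and were given at five concentrations (10-fold or ½-log dilutions) for 48 h at 37 °C. Adherent cells were TCA-fixed and stained with SRB; A515 was read. GI50 was set from growth = 50% and TGI from Ti = Tz, using Tz/C/Ti.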

[2] = system: Panel prostate (Carcinoma cell lines); test: Anticancer activity against human Panel prostate (Carcinoma cell lines) assessed as total growth inhibition incubated for 48 hrs by Sulphorhodamine B assay; format: functional; method in brief: as §1
Calf thymus DNA [3] = test: Binding affinity to calf thymus DNA assessed as hypochromicity at pH 7.4 at 10 uM by UV-vis absorption spectroscopy; format: nucleic-acid assay; conditions: Bos taurus
Method in brief: (§2)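 Absorption titration at 300 K in a 1 cm cell, background subtracted. Compound was fixed (10 μM per legend; 20 μM in methods) with ct-DNA added up to 15–20 μM in 10 mM phosphate buffer, pH 7.4 (A260/A280 1.82). A buffer-addition control was run. K was taken from the 1/(Af−Aobs) vs 1/[DNA] fit.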

[4] = biological target: T1, DNA topoisomerase 1 (Homo sapiens) (UniProt P11387); test: Inhibition of human DNA topoisomerase I mediated supercoiled pHOT1 plasmid DNA relaxation upto 100 uM incubated for 30 mins by ethidium bromide staining based agarose gel electrophoresis analysis
T1 sequence (whole entry): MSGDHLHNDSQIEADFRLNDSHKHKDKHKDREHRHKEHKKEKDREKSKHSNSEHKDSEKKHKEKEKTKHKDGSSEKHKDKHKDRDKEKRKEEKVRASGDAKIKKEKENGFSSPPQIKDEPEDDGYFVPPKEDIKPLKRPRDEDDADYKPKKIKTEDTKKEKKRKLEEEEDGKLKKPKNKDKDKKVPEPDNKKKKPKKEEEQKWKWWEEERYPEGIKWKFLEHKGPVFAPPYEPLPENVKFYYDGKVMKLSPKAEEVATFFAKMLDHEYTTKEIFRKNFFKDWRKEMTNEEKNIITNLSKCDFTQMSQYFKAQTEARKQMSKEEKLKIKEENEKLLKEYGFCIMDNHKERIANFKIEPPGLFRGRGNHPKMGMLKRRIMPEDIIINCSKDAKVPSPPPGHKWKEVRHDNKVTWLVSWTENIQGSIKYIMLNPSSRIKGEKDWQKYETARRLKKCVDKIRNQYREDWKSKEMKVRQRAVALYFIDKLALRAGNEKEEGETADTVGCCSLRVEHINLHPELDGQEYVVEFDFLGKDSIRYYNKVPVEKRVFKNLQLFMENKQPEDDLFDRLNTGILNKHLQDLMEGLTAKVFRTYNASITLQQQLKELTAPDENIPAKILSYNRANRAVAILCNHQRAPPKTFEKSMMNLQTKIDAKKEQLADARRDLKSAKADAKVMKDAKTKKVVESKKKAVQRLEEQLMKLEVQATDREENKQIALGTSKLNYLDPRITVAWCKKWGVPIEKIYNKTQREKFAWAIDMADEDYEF

Calf thymus DNA [5] = test: Binding affinity to calf thymus DNA assessed as maximum absorption wavelength shift at pH 7.4 at 10 uM by UV-vis absorption spectroscopy; format: nucleic-acid assay; conditions: Bos taurus; method in brief: as §2
[6] = Anticancer activity against human Non-small cell lung cancer cell line assessed as total growth inhibition incubated for 48 hrs by Sulphorhodamine B assay; format: functional; method in brief: as §1
[7] = system: Panel ovarian (Carcinoma cell lines); test: Anticancer activity against human Panel ovarian (Carcinoma cell lines) assessed as lethality incubated for 48 hrs by Sulphorhodamine B assay; format: functional
[8] = biological target: DNA topoisomerase 2-alpha (Homo sapiens) (UniProt P11388); test: Inhibition of human DNA topoisomerase II-alpha mediated supercoiled pHOT1 plasmid DNA relaxation at 100 uM incubated for 30 mins by ethidium bromide staining based agarose gel electrophoresis analysis
Sequence of DNA topoisomerase 2-alpha (Homo sapiens) (P11388 whole entry): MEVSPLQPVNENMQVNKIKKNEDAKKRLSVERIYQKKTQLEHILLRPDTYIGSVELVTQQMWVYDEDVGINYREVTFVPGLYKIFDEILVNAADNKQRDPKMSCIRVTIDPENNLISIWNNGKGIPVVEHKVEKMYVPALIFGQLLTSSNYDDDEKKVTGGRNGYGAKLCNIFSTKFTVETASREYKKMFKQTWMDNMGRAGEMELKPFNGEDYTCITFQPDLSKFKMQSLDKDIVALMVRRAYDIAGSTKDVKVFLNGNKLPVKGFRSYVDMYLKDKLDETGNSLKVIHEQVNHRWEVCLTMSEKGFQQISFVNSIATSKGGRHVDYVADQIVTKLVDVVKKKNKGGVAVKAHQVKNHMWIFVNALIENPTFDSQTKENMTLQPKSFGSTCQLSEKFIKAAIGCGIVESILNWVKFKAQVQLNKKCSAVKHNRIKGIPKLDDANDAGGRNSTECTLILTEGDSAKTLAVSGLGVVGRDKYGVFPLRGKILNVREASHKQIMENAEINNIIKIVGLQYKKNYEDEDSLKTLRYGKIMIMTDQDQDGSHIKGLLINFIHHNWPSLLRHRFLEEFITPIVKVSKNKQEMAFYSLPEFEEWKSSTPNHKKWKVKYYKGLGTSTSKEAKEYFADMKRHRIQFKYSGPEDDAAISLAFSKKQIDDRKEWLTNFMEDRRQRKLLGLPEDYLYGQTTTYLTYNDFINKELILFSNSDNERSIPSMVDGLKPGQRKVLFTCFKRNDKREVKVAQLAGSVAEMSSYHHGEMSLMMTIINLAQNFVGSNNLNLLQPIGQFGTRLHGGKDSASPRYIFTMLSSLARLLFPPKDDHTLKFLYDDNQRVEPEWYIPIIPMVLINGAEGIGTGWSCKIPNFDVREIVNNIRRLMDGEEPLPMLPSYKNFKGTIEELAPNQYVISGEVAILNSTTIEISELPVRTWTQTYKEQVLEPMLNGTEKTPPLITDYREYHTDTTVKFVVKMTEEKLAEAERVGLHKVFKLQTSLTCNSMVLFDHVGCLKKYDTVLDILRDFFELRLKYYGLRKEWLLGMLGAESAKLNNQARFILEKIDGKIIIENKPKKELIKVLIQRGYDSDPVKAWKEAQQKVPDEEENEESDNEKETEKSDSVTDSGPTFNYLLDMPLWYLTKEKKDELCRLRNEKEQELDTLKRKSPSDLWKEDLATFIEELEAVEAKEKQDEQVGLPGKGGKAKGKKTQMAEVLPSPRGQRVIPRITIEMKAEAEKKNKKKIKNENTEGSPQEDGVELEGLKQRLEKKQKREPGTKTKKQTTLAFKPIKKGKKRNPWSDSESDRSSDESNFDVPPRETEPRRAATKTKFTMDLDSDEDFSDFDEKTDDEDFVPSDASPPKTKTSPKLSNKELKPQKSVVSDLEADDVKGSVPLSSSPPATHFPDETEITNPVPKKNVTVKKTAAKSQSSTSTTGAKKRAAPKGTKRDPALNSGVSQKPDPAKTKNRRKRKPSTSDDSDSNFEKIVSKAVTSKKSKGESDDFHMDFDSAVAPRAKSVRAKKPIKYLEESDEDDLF
Method in brief: (§3)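 Reaction buffer: 50 mM Tris-Cl pH 8.0, 120 mM KCl, 10 mM MgCl2, 0.5 mM ATP, 0.5 mM DTT. Each reaction held 500 ng supercoiled pHOT1 and 1 U human Topo IIα, with compound at 10–100 μM, for 30 min at 37 °C. Reactions were stopped with glycerol/EDTA/bromophenol blue, run on 1% agarose in TBE, and stained with ethidium bromide. Etoposide 25 μM was the positive control.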

[9] = system: Panel CNS (Carcinoma cell lines); test: Anticancer activity against human Panel CNS (Carcinoma cell lines) assessed as lethality incubated for 48 hrs by Sulphorhodamine B assay; format: functional
[10] = system: Panel renal (Carcinoma cell lines); test: Anticancer activity against human Panel renal (Carcinoma cell lines) assessed as total growth inhibition incubated for 48 hrs by Sulphorhodamine B assay; format: functional
[11] = biological target: DNA topoisomerase 2-alpha (Homo sapiens) (UniProt P11388); test: Inhibition of human DNA topoisomerase II-alpha mediated supercoiled pHOT1 plasmid DNA relaxation at 50 uM incubated for 30 mins by ethidium bromide staining based agarose gel electrophoresis analysis; method in brief: as §3
[12] = system: Panel colon (Carcinoma cell lines); test: Anticancer activity against human Panel colon (Carcinoma cell lines) assessed as lethality incubated for 48 hrs by Sulphorhodamine B assay; format: functional
[13] = Anticancer activity against human Non-small cell lung cancer cell line assessed as lethality incubated for 48 hrs by Sulphorhodamine B assay; format: functional
[14] = system: Panel prostate (Carcinoma cell lines); test: Anticancer activity against human Panel prostate (Carcinoma cell lines) assessed as cell growth inhibition incubated for 48 hrs by Sulphorhodamine B assay; format: functional; method in brief: as §1
Calf thymus DNA [15] = test: Displacement of Ethidium bromide from calf thymus DNA/EtBr complex assessed as decrease in fluorescent intensity by fluorescence based EtBr-displacement assay; format: nucleic-acid assay; conditions: Bos taurus
Method in brief: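 ct-DNA (0–20 μM) was pre-mixed with ethidium bromide, diluted from a 1 mM stock. Compound was then added in 2 μM steps up to 50 μM, with mixing after each addition. Emission was recorded with excitation at 480 nm.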

[16] = biological target: DNA topoisomerase 2-alpha (Homo sapiens) (UniProt P11388); test: Inhibition of human DNA topoisomerase II-alpha mediated supercoiled pHOT1 plasmid DNA relaxation at 75 uM incubated for 30 mins by ethidium bromide staining based agarose gel electrophoresis analysis; method in brief: as §3
[17] = system: Panel melanoma (Carcinoma cell lines); test: Anticancer activity against human Panel melanoma (Carcinoma cell lines) assessed as lethality incubated for 48 hrs by Sulphorhodamine B assay; format: functional
[18] = system: Panel colon (Carcinoma cell lines); test: Anticancer activity against human Panel colon (Carcinoma cell lines) assessed as total growth inhibition incubated for 48 hrs by Sulphorhodamine B assay; format: functional; method in brief: as §1
Albumin = Albumin (Bos taurus, UniProt P02769); test: Binding affinity to bovine serum albumin assessed as decrease in fluorescence intensity at pH 7.4 at 0 to 30 uM by fluorescence quenching method; conditions: cattle
Sequence of Albumin (P02769 whole entry): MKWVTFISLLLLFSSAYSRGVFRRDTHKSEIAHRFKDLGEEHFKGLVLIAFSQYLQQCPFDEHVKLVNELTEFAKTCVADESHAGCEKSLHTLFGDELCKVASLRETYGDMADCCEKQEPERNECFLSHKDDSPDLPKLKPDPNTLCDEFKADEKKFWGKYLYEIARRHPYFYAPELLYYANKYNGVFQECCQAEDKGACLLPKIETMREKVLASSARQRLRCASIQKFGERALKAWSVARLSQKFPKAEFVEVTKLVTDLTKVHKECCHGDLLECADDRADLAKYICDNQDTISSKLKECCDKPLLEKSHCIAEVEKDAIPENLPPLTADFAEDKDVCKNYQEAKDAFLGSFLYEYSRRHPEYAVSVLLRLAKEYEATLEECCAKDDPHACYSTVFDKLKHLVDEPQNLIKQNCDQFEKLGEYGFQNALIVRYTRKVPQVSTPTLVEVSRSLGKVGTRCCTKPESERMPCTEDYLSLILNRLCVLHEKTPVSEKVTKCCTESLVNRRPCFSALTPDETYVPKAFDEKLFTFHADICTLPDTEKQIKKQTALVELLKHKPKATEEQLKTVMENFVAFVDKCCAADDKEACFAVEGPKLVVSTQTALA

[19] = system: Panel leukemia (Carcinoma cell lines); test: Anticancer activity against human Panel leukemia (Carcinoma cell lines) assessed as total growth inhibition incubated for 48 hrs by Sulphorhodamine B assay; format: functional
[20] = system: Panel prostate (Carcinoma cell lines); test: Anticancer activity against human Panel prostate (Carcinoma cell lines) assessed as lethality incubated for 48 hrs by Sulphorhodamine B assay; format: functional
[21] = Anticancer activity against human Non-small cell lung cancer cell line assessed as cell growth inhibition incubated for 48 hrs by Sulphorhodamine B assay; format: functional; method in brief: as §1
[22] = system: Panel melanoma (Carcinoma cell lines); test: Anticancer activity against human Panel melanoma (Carcinoma cell lines) assessed as total growth inhibition incubated for 48 hrs by Sulphorhodamine B assay; format: functional; method in brief: as §1
[23] = system: Panel CNS (Carcinoma cell lines); test: Anticancer activity against human Panel CNS (Carcinoma cell lines) assessed as cell growth inhibition incubated for 48 hrs by Sulphorhodamine B assay; format: functional; method in brief: as §1
[24] = system: Panel breast (Carcinoma cell lines); test: Anticancer activity against human Panel breast (Carcinoma cell lines) assessed as cell growth inhibition incubated for 48 hrs by Sulphorhodamine B assay; format: functional; method in brief: as §1
[25] = system: Panel breast (Carcinoma cell lines); test: Anticancer activity against human Panel breast (Carcinoma cell lines) assessed as lethality incubated for 48 hrs by Sulphorhodamine B assay; format: functional; conditions: read-out: LC50 (the source's name)
[26] = system: Panel colon (Carcinoma cell lines); test: Anticancer activity against human Panel colon (Carcinoma cell lines) assessed as cell growth inhibition incubated for 48 hrs by Sulphorhodamine B assay; format: functional; method in brief: as §1
[27] = system: Panel leukemia (Carcinoma cell lines); test: Anticancer activity against human Panel leukemia (Carcinoma cell lines) assessed as lethality incubated for 48 hrs by Sulphorhodamine B assay; format: functional
[28] = system: Panel melanoma (Carcinoma cell lines); test: Anticancer activity against human Panel melanoma (Carcinoma cell lines) assessed as cell growth inhibition incubated for 48 hrs by Sulphorhodamine B assay; format: functional; method in brief: as §1
[29] = system: Panel renal (Carcinoma cell lines); test: Anticancer activity against human Panel renal (Carcinoma cell lines) assessed as cell growth inhibition incubated for 48 hrs by Sulphorhodamine B assay; format: functional; method in brief: as §1
[30] = system: Panel renal (Carcinoma cell lines); test: Anticancer activity against human Panel renal (Carcinoma cell lines) assessed as lethality incubated for 48 hrs by Sulphorhodamine B assay; format: functional
[31] = system: Panel leukemia (Carcinoma cell lines); test: Anticancer activity against human Panel leukemia (Carcinoma cell lines) assessed as cell growth inhibition incubated for 48 hrs by Sulphorhodamine B assay; format: functional; method in brief: as §1
[32] = system: Panel CNS (Carcinoma cell lines); test: Anticancer activity against human Panel CNS (Carcinoma cell lines) assessed as total growth inhibition incubated for 48 hrs by Sulphorhodamine B assay; format: functional; method in brief: as §1
[33] = system: Panel breast (Carcinoma cell lines); test: Anticancer activity against human Panel breast (Carcinoma cell lines) assessed as total growth inhibition incubated for 48 hrs by Sulphorhodamine B assay; format: functional; method in brief: as §1
[34] = system: Panel ovarian (Carcinoma cell lines); test: Anticancer activity against human Panel ovarian (Carcinoma cell lines) assessed as total growth inhibition incubated for 48 hrs by Sulphorhodamine B assay; format: functional

Row | SMILES | GI50 [1] [µM] | TGI [2] [µM] | Activity (Calf thymus DNA [3]) | inhibition [4] | Activity (Calf thymus DNA [5]) [nm] | TGI [6] [µM] | inhibition [8] | inhibition [11] | GI50 [14] [µM] | inhibition [16] | TGI [18] [µM] | Activity (Albumin) | GI50 [21] [µM] | TGI [22] [µM] | GI50 [23] [µM] | GI50 [24] [µM] | GI50 [26] [µM] | GI50 [28] [µM] | GI50 [29] [µM] | GI50 [31] [µM] | other results
1 | c1ccc2[nH]c(-c3ccc(Nc4nc(N5CCCC5)nc5[nH]ncc45)cc3)nc2c1 | 1.1 | 3.14 | Active | inactive | 259 | 3.17 | Active | Active | 1.37 | Active | 5.88 | Active | 1.08 | 1.53 | 0.86 | 0.73 | 2.32 | 0.67 | 1.22 | 2.38 | LC50 (concentration killing 50% of cells) [7]: 6.85 µM; LC50 (concentration killing 50% of cells) [9]: 4.17 µM; TGI [10]: 2.67 µM; LC50 (lethal concentration, 50% cell kill) [12]: 2.23 µM; LC50 (lethal concentration, 50% cell kill) [13]: 11.5 µM; Activity (Calf thymus DNA [15]): Active; LC50 (lethal concentration 50) [17]: 4.32 µM; TGI [19]: 6.7 µM; LC50 [20]: 20.6 µM; CC50 [25]: 6.35 µM; LC50 [27]: 31.8 µM; LC50 (50% lethal concentration) [30]: 7.04 µM; TGI [32]: 2.01 µM; TGI [33]: 2.08 µM; TGI [34]: 2.73 µM
2 | c1ccc(CNc2nc(Nc3ccc(-c4nc5ccccc5[nH]4)cc3)c3cn[nH]c3n2)cc1 | 2.52 | 9.43 | Active | inactive | 264 | 8.99 | Active | Active | 2.56 | Active | 5.12 | Active | 2.54 | 4.29 | 2.96 | 2.04 | 2 | 1.85 | 2.3 | 2.67 | LC50 (concentration killing 50% of cells) [7]: 41.8 µM; LC50 (concentration killing 50% of cells) [9]: 28.1 µM; TGI [10]: 6.16 µM; LC50 (lethal concentration, 50% cell kill) [12]: 34.7 µM; LC50 (lethal concentration, 50% cell kill) [13]: 55.3 µM; Activity (Calf thymus DNA [15]): Active; LC50 (lethal concentration 50) [17]: 19.3 µM; TGI [19]: 6.43 µM; LC50 [20]: 41.8 µM; CC50 [25]: 46.3 µM; LC50 [27]: > 100 µM; LC50 (50% lethal concentration) [30]: 31.2 µM; TGI [32]: 16.7 µM; TGI [33]: 5.85 µM; TGI [34]: 7.83 µM
3 | c1ccc2[nH]c(-c3ccc(Nc4nc(N5CCOCC5)nc5[nH]ncc45)cc3)nc2c1 |  |  | Active | inactive | 260 |  | Active | Active |  | Active |  | Active |  |  |  |  |  |  |  |  | 
4 | CC[C@H](CO)Nc1nc(NCc2ccccc2)c2ncn(C(C)C)c2n1 [SELICICLIB] | 29.3 | 81.5 |  |  |  | 84.8 |  |  | 17.9 |  | 84.9 |  | 23.6 | 57.6 | 24.7 | 22.7 | 24.8 | 14.8 | 24.9 | 37.5 | TGI [32]: 82.2 µM; TGI [33]: 73 µM
5 | NCCNc1nc(Nc2ccc(-c3nc4ccccc4[nH]3)cc2)c2cn[nH]c2n1 |  |  | Active | inactive | 259 |  | Active | Active |  | Active |  | Active |  |  |  |  |  |  |  |  | 
